Data set [1] deals with dengue virus type 2. Put plainly: Antiviral activity against Dengue virus serotype 2 strain New Guinea C infected in HuH7 cells measured at 24 hrs post infection by focus forming assay. In kind it is functional. Particulars: Thailand/NGS-C/1944, Huh-7, 24 h. The method in brief: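 Huh7 cells infected with DENV2, then treated with a range of compound concentrations. Viral yield measured 24 h later by titration of infectious particles in supernatants; in parallel, cell viability measured. IC90 (1-log10 reduction in infectious progeny) and CC50 derived by non-linear regression. Mean ± SD of experimental duplicates, n ≥ 2 repeats.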

Data set [2] deals with dengue virus type 2. Kind of data set: Antiviral activity against Dengue virus serotype 2 replicon harboring GVD mutant infected in HuH7 cells assessed as reduction in viral RNA translation at 10 uM measured at 6 hrs post infection by luciferase reporter gene assay relative to control. In kind it is functional. Set-up: scale not given: the % may be the effect or the level left. The method in brief:
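Huh7 cells transfected with in vitro-transcribed nonreplicative DENV2(GVD) reporter replicon RNA, then treated immediately with compound at 2 or 10 μM. Intracellular firefly luciferase activity read 6 h post-transfection as a measure of RNA translation and expressed relative to DMSO-treated samples. Mean ± SD of experimental duplicates, n = 3 repeats.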
(Replicon systems follow genome replication, usually without infectious particles.)

The nature of data set [3]: Half life in mouse hepatic microsomes at 1 uM in presence of NADPH by LC-MS/MS method. In kind it is ADME, Microsome. The note with it: liver microsomes. In short, it runs like this: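 Compound incubated with mouse liver microsomes; half-life (T1/2, min) of the compound reported as a measure of metabolic stability.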
For orientation: Liver microsomes are a subcellular fraction often used to study metabolism.

For data set [4], the target named is Epithelial discoidin domain-containing receptor 1 (Homo sapiens, UniProt Q08345). Kind of data set: Inhibition of GST-tagged human DDR1 catalytic domain (440 to 876 residues) expressed in baculovirus expression system by LanthaScreen assay. The method in brief:
(§1)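 IC50 against DDR1 and DDR2 determined with LanthaScreen binding assays.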

Data set [5] has as its target T1, Discoidin domain-containing receptor 2 (Homo sapiens, UniProt Q16832).
T1 sequence (Q16832 whole entry): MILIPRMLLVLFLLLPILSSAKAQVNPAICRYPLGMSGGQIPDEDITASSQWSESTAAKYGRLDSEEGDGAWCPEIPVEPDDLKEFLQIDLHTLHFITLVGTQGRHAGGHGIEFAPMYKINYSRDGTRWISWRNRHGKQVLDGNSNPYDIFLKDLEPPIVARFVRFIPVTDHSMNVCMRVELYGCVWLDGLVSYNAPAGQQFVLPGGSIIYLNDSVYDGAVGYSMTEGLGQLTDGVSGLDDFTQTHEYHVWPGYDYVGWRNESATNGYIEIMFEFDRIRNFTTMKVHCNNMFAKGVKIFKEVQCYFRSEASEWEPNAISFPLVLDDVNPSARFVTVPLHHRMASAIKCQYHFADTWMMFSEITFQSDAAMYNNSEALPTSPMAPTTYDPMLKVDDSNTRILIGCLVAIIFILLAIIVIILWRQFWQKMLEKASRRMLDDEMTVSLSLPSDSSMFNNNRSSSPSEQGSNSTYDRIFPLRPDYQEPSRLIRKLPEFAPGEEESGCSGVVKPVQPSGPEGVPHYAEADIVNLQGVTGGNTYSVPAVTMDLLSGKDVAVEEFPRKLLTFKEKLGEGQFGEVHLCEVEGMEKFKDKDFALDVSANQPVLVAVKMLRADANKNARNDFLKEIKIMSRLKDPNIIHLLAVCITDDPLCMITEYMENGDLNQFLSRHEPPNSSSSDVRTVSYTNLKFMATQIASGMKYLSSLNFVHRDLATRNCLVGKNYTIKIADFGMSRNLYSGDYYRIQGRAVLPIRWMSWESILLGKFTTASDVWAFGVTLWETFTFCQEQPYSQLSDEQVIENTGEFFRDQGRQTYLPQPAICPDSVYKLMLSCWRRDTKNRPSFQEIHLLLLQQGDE
Kind of data set: Inhibition of GST-tagged human DDR2 cytoplasmic domain (427 to 855 residues) expressed in baculovirus expression system by LanthaScreen assay. The method in brief: as §1
(Time-resolved FRET reads energy transfer from a long-lived donor to a nearby acceptor.)

Data set [6] addresses Serine/threonine-protein kinase pim-2 (Homo sapiens, UniProt Q9P1W9). Kind of data set: Inhibition of recombinant full length GST-tagged human PIM2 expressed in baculovirus expression system by Z'-Lyte assay. The method in brief: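 IC50 against PIM1, PIM2, BTK and BMX determined with Z′-Lyte kinase activity assays.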
A short description of data set [7]: Selectivity index, ratio of CC50 for cytotoxicity against human HuH7 to IC90 for antiviral activity against Dengue virus serotype 2 strain New Guinea C infected in HuH7 cells. The method in brief:
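Huh7 cells infected with DENV2, then treated across a concentration range. At 24 h, cell viability was measured, and secreted infectious virus was titrated by focus-forming assay. CC50 (50% cytotoxicity) and IC90 (1-log10 reduction in infectious progeny) were fitted by non-linear regression. Experimental duplicates, n ≥ 2 repeats.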

Data set [8] in a line: Half life in Swiss albino mouse at 2 mg/kg, iv by LC/MS/MS method. It is filed as ADME, organism-based. The note with it: in vivo. In short, it runs like this:
(§2)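 Mouse pharmacokinetics after intravenous, oral or intraperitoneal dosing; plasma parameters derived were T1/2, Tmax, Cmax, AUClast, AUCinf, clearance, Vss and oral bioavailability F.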

The nature of data set [9]: Half life in Swiss albino mouse at 10 mg/kg, po by LC/MS/MS method. In kind it is ADME, organism-based. Particulars: in vivo. In short, it runs like this: as §2
Data set [10] in a line: Tmax in Swiss albino mouse at 10 mg/kg, po by LC/MS/MS method. It is filed as ADME, organism-based. Particulars: in vivo. In short, it runs like this: as §2
Data set [11] can be described thus: Cmax in Swiss albino mouse at 10 mg/kg, po by LC/MS/MS method. It is filed as ADME, organism-based. Particulars: in vivo. On the set-up: dose 10 mg/kg, route oral. In short, it runs like this: as §2
The nature of data set [12]: Cmax in Swiss albino mouse at 50 mg/kg, ip by LC/MS/MS method. It is filed as ADME, organism-based. Set-up: dose 50 mg/kg, route intraperitoneal. The note with it: in vivo. The method in brief:
as §2

Data set [13] is described as follows: AUClast in Swiss albino mouse at 10 mg/kg, ip by LC/MS/MS method. In kind it is ADME, organism-based. Set-up: dose 10 mg/kg, route intraperitoneal, time 0 - last. Particulars: in vivo.
Data set [14] in a line: AUC (infinity) in Swiss albino mouse at 2 mg/kg, iv by LC/MS/MS method. In kind it is ADME, organism-based. Set-up: dose 2 mg/kg, route intravenous, time infinity. The note with it: in vivo.
A short description of data set [15]: AUC (infinity) in Swiss albino mouse at 10 mg/kg, ip by LC/MS/MS method. In kind it is ADME, organism-based. Set-up: dose 10 mg/kg, route intraperitoneal, time infinity. Particulars: in vivo.
Data set [16] in a line: AUC (infinity) in Swiss albino mouse at 50 mg/kg, ip by LC/MS/MS method. It is filed as ADME, organism-based. The note with it: in vivo. On the set-up: dose 50 mg/kg, time infinity, route intraperitoneal.
A short description of data set [17]: Oral bioavailability in Swiss albino mouse at 10 mg/kg by LC/MS/MS method. Particulars: in vivo. In kind it is ADME, organism-based. In short, it runs like this: as §2

The structures appear in SMILES notation.

Sequence of Serine/threonine-protein kinase pim-2 (Q9P1W9 whole entry): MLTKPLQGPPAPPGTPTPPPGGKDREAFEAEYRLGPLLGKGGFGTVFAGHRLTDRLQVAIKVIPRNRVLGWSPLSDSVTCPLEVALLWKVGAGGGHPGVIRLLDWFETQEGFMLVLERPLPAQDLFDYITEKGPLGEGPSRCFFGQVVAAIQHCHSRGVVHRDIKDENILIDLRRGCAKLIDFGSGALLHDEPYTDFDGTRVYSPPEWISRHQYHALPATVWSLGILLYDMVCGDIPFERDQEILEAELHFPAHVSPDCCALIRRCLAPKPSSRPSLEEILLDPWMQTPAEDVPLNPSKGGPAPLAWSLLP
Sequence of Epithelial discoidin domain-containing receptor 1 (Q08345 whole entry, the tested form may be a part): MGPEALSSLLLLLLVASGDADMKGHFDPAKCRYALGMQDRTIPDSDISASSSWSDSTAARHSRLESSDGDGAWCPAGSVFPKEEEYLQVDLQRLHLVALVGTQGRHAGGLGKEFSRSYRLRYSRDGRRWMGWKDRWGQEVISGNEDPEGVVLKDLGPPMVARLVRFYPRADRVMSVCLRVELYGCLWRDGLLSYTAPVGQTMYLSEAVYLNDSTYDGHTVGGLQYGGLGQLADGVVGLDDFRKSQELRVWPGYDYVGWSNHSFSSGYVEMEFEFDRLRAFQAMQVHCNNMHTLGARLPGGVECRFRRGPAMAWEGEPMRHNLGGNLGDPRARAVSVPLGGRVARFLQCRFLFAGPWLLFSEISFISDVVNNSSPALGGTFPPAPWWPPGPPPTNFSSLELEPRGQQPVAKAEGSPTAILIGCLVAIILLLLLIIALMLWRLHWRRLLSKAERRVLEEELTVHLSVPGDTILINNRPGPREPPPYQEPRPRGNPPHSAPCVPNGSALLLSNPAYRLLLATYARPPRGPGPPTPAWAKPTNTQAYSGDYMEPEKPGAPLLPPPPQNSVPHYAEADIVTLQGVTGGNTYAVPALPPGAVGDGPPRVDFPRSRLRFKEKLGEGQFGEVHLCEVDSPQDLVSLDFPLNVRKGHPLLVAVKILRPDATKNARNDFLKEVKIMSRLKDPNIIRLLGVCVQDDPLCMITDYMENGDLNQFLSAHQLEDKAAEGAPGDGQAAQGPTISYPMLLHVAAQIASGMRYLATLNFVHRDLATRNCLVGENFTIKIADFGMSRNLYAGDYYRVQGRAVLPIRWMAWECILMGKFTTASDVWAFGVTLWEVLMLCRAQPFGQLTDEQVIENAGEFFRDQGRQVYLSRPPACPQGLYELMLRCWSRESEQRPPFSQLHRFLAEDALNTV

For orientation: IC90 means the concentration at which the effect reaches the 90% level. The term half-life denotes the time needed for the level to fall by half in the phase considered. Broadly, the IC50 is the concentration at which inhibition is half-maximal. By Tmax is commonly meant the time at which the peak concentration occurs. As a reminder, the Cmax is the peak of the concentration-time curve. The term AUC(0-t) denotes exposure summed from dosing to a finite time, without extrapolation to infinity. The AUC(0-inf) is the area under the concentration-time curve extrapolated to infinity. As usually defined, the bioavailability is the share of a dose that reaches the circulation, judged against a reference dose that is usually intravenous. For `Cc1ccc(-n2c(=O)ccc3ccc4ccc(-c5cnn(C)c5)cc4c32)cc1NC(=O)/C=C/CN(C)C`, the 90% effect level in the data set with dengue virus type 2 [1] (IC90) was put at 555 nM. Also, the Activity in the data set with dengue virus type 2 [2] was 95%. For the same compound, the half-life at 1 µM in [3] stood at 15.6 min. Besides, the IC50 in data set [4] is 5.02 µM; in [5], greater than 10 µM; in data set [6], greater than 10 µM. The “Selectivity Index” value in [7] is recorded as 35. Moreover, the results for the half-life in data set [8] and in data set [9] were 64.2 min and 91.8 min, respectively. In data set [10], the Tmax came to 1 h. Also, the Cmax is 40.4 ng/mL in data set [11] and 4510 ng/mL in [12]. In addition, the AUC(0-t) in data set [13] was found to be 1110 ng·h/mL. Besides, the results for the AUC(0-inf) in data set [14], in [15] and in [16] were 167 ng·h/mL, 1210 ng·h/mL and 8550 ng·h/mL, respectively. The same compound showed a bioavailability in [17] of 12%.

The values above are taken from ChEMBL document CHEMBL4041550, “Structure-Activity Relationship Study of QL47: A Broad-Spectrum Antiviral Agent” (ACS Med Chem Lett, 2017).
